Screens: PubChem, Sanford-Burnham Center for Chemical Genomics
Scp-1 inhibitor: blocks human Scp-1 phosphatase activity; AID 493091; hit rate 0.88% among 340,000; Recombinant Scp1, phosphopeptide, malachite green phosphate absorbance; Q9GZU7; inhibition, % at 20 µM;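 active = inhibition above about 50% at 20 µM, limit read from the data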;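 note: plate controls were DMSO wells with enzyme for no effect and wells lacking enzyme for full effect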
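Test system: SCP-1 catalytic domain; Buffer or medium: Acidic Tris acetate buffer with magnesium and detergent; Also added: Phosphorylated 17-residue peptide substrate; Compound: single 20 µM dose, 1% DMSO; Schedule: enzyme reaction 45 min at room temperature, colour 5 min, stabilisation 30 min; Signal: Phosphate-binding colour reagent, absorbance read at 630 nm.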
STEP inh: STEP (human) phosphatase inhibition; inhibition, % at 20 µM; hit rate 0.25% among 360,000; recombinant STEP, OMFP fluorogenic substrate, fluorescence; P54829;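 active = inhibition at 20 µM, scaled per plate between control wells, above about 37%, limit read from the data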;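 note: 0% = DMSO with enzyme and substrate and 100% = substrate only without enzyme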
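Also added – OMFP at 25 µM · Test system – STEP tyrosine phosphatase · Technique – FITC-channel fluorescence of OMFP product · Schedule – 20 min at room temperature, dark · Evaluation – control-normalized % inhibition with plate pattern correction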
SUMO1-SIM PPI: SUMO1-SIM interaction modulation | P63165 | SUMO1 binding to a labelled peptide, TR-FRET, 1 h | inhibition, % at 20 µM | hit rate 0.33% among 360,000 | AID 602429; in the data active = inhibition above about 37%
LMPTP block: blocks human LMPTP phosphatase; P24666; recombinant LMPTP-A, OMFP fluorogenic substrate, fluorescence intensity; inhibition, % at 20 µM; hit rate 0.22% among 360,000; AID 651560;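 active = compounds that cut the enzyme signal by at least half of the control window in the single-dose screen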;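 note: plate controls were DMSO wells with enzyme plus substrate for no effect and substrate without enzyme for full effect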
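Test system: LMPTP-A phosphatase enzyme. Amount: LMPTP-A at 0.625 nM final in the reaction. Reagent: OMFP substrate, 400 µM final. Times: 50 min at room temperature. Signal: endpoint fluorescence intensity from OMFP dephosphorylation. Read-out basis: % inhibition. Benchmarks: no-enzyme and uninhibited controls.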
HKDC1 inh: HKDC1 (human) hexokinase inhibition; hit rate 0.16% among 340,000; recombinant HKDC1, G6PDH/diaphorase resazurin coupled fluorescence; Q2TB90; AID 493160; inhibition, % at 20 µM;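 active = inhibition above about 35% when tested at 20 µM, limit read from the data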;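 note: plate controls were DMSO wells with enzyme for no effect and DMSO wells lacking enzyme for full effect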
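System: Recombinant HKDC1 hexokinase | Amount: HKDC1 at 5 µg/mL | Reagent: Glucose with 1 mM ATP | Doses: Single 20 µM dose | Incubation: Reaction time 90 min, room temperature, protected from light | Signal: Coupled resazurin fluorescence, excitation 525 nm, emission 613 nm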
DNMT1 block: blocks human DNA methyltransferase DNMT1; hit rate 0.83% among 360,000; DNMT1 molecular beacon, Hinp1I cleavage, fluorescence; inhibition (reported as % activation of signal), % at 10 µM; P26358; in the data active = inhibition above about 50%
Scp1 confirm: Scp-1 (human) inhibition, single-dose confirmed | hit rate 61% among 2,500 | AID 540281 | recombinant SCP-1 catalytic domain, phosphate release, malachite green absorbance | inhibition, % at 20 µM | shares compounds with Scp-1 inhibitor;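 note: plate controls were DMSO with enzyme for no effect and buffer wells lacking enzyme for full effect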
MG interference: counter-screen for Scp-1 inhibitors: colorimetric interference; 2,500 tested, under 10 active; AID 540313; shares compounds with Scp-1 inhibitor; apparent inhibition (interference), % at 20 µM; Colorimetric interference counterscreen, malachite green absorbance 630 nm;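 note: compounds added after enzyme reaction finished so only phosphate colour detection is probed; plate controls were DMSO wells with completed Scp-1 reaction for no effect and substrate wells lacking enzyme for full effect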
Scp-1 Tm shift: validation of human Scp-1 inhibitors by thermal shift binding | shares compounds with Scp-1 inhibitor | Recombinant SCP1, Sypro Orange thermal shift Tm | thermal shift relative to vanadate control, % at 40 µM | hit rate 25% among 1,500;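 active = substances whose mean melting-temperature shift, as a percentage of the reference inhibitor's shift, reaches about 5.3%, limit read from the data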;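 note: 0% = Tm of DMSO wells and 100% = Tm with sodium orthovanadate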
* = called active by the depositor; . = no result shown. Compounds with a hit are over-represented: about 1.8% of the library has one in this group of screens.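 Rule for the calls, unless noted: active = inhibition of at least 30% at 20 µM; inactive = the rest.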

SMILES	Scp-1 inhibitor	STEP inh	SUMO1-SIM PPI	LMPTP block	HKDC1 inh	DNMT1 block	Scp1 confirm	MG interference	Scp-1 Tm shift
CCc1nonc1NC(=O)c1oc2cc(C)c(C)cc2c1C	3	-1	-2	-1	-1	13	.	.	.
Cc1cc2c(SCC(=O)Nc3cccc(O)c3)ncnc2s1	70*	10	22	32	12	70*	59*	-15	13*
O=C(CSc1ccc2nnc(-c3ccccc3)n2n1)NCc1ccco1	55*	11	3	0	-4	2	17	-24	.
COc1cc2c(cc1OC)C(CNC(=O)C=Cc1cc(OC)c(OC)c(OC)c1)C2 (centres undefined)	.	-2	-4	-1	.	-2	.	.	.
O=C(CN1C(=O)N/C(=C\c2ccccc2OCc2ccc(C(=O)O)cc2)C1=O)Nc1ccccc1F	50*	8	-24	29	-9	6	78*	-9	-3
CC(c1ccccc1)C1OCC(C[N+]2(C)CCCCC2)O1 (centres undefined)	93*	-4	2	1	-8	-2	83*	-13	-5
CCOC(=O)c1cn(-c2ccc(F)c(F)c2F)c2c(F)c(F)c(F)cc2c1=O	-3	-2	-2	-1	-9	-6	.	.	.
O=C(O)c1cccc(NS(=O)(=O)c2ccc3c(c2)C(=O)c2ccccc2C3=O)c1	-2	3	-4	-1	22	1	.	.	.
COc1cccc(NC(=O)C(C)Sc2nnc(C3CC3)n2C2CC2)c1 (centres undefined)	-5	0	-3	-1	-4	-2	.	.	.
CCC(=O)Nc1cccc(-c2nnc(SCC(=O)NCc3ccco3)n2C)c1	98*	0	-1	-3	1	1	6	-7	.
COc1ccccc1C(C)NC(=O)c1cc(=O)[nH]c2ccccc12 (centres undefined)	74*	-2	0	1	1	0	-2	-8	.
C[n+]1ccc(C(=O)Nc2ccccc2Cl)cc1	98*	-3	-10	-1	-7	3	90*	-14	-13
Cc1ccc(C(=O)CCC(=O)OCC(=O)Nc2ccc3[nH]c(=O)[nH]c3c2)cc1	2	0	25	0	-4	4	.	.	.
CC1=C(C)/C(=N\OS(=O)(=O)c2ccc(C)cc2)C=CC1=O	-7	0	-3	-1	15	-2	.	.	.
CCOCCN1CCN(C2c3ccccc3CSc3ccccc32)CC1 (centres undefined)	-4	2	2	-2	0	-4	.	.	.
O=C1c2ccccc2C(=O)N1Nc1ccc([N+](=O)[O-])cc1[N+](=O)[O-]	52*	18	2	9	0	3	46*	-4	-15
NN1C(=O)/C(=C2/Sc3ccccc3N2CCCS(=O)(=O)O)SC1=S	84*	29	-7	0	-1	30	73*	2	-11
COc1ccc(-n2c(SCC(=O)Nc3ccc(NC(C)=O)cc3)nc3ccccc3c2=O)cc1	-4	2	11	-1	5	-8	.	.	.
CCOc1ncccc1C(=O)OCC(=O)NC1CCCCC1	-6	-1	3	0	-5	-2	.	.	.
Cc1ccc(-c2nc3c(c(=O)c4ccccc4n3C)c(=O)n2-c2ccc(F)cc2)cc1	3	1	-60	-1	4	27	.	.	.
COc1ccc(/C=N/N2CCN(c3ccc(Cl)cc3)CC2)cc1	-4	4	5	0	-8	5	.	.	.
Cc1ccc(C(=O)Nc2nc(-c3ccccn3)cs2)cc1S(=O)(=O)N1CCOCC1	-10	9	30	14	-2	-2	.	.	.
O=S(=O)(c1ccccc1)c1cc(O)ccc1O	-8	0	0	2	19	-5	.	.	.
Cc1ccc(NC2CCCN(C(=O)CCc3scnc3C)C2)cc1C (centres undefined)	55*	-3	2	1	6	0	-8	-10	.
CC(=O)Oc1ccc(Cn2c(C)c(C(=O)NCCC#N)sc2=O)cc1	.	1	1	1	.	2	.	.	.
SMILES	Scp-1 inhibitor	STEP inh	SUMO1-SIM PPI	LMPTP block	HKDC1 inh	DNMT1 block	Scp1 confirm	MG interference	Scp-1 Tm shift
Cc1coc2c(C)c3oc(=O)c(CCC(=O)N[C@@H](C)C(=O)N[C@@H](Cc4ccccc4)C(=O)O)c(C)c3cc12	104*	44*	-2	23	2	19	64*	-18	-33
COC(=O)c1c(NC(=O)COc2ccc(Cl)cc2)sc2c1CC(C)(C)NC2(C)C	-5	6	-14	3	-4	-2	.	.	.
O=C(CCCc1c[nH]c2ccccc12)Nc1ccc2ccccc2c1	59*	3	-2	1	6	-16	-11	-5	.
O=C1C2C3C=CC(C3)C2C(=O)N1Nc1ccc([N+](=O)[O-])cc1[N+](=O)[O-] (centres undefined)	-2	0	-33	-3	1	-5	.	.	.
Cc1ccc2c(c1)cc(C)c1nnc(SCC(=O)NCc3ccco3)n12	21	-3	1	1	11	7	.	.	.
C=CCc1cc(/C=C/c2nc(O)c([N+](=O)[O-])c(=O)[nH]2)cc(OC)c1O	64*	3	15	-5	11	31	59*	-12	11*
CN(C)c1ccc(C(=O)N2CCC2(C)C(=O)O)cc1 (centres undefined)	.	0	-3	0	.	3	.	.	.
C/C(=N/NC(=O)c1cc(O)c(O)c(O)c1)c1ccc([N+](=O)[O-])cc1	50*	1	-16	10	19	11	.	.	.
Cc1c(C(=O)O)sc2nc(CSc3ncc(C(F)(F)F)cc3Cl)[nH]c(=O)c12	97*	5	1	0	1	11	49*	-16	-1
